Results as given in PMC2853048 (Journal of medicinal chemistry, 2009).

Experiments:
endogenous Gli1 = assay: Gli-mediated transcription reporter assay in Rh30 cells; type: cell-based; settings: Rh30 cells without cotransfection of exogenous Gli1, 24 h, 10, 20 or 40 µM
Method in brief: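 Rh30 cells were grown in RPMI-1640 with 10% FBS at 37 °C, 5% CO2. At about 70% confluence they were transfected overnight with GliLuc-BS (500 ng/mL) and pRL-CMV (2.5 ng/mL) using Fugene6. Cells were replated, then dosed 18 h later for 24 h. Lysates were read by dual luciferase (firefly/Renilla). DMSO = 0% inhibition; triplicates, SE shown.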

BJ-hTERT cells = assay: Cell viability assay; type: cell-based; settings: noncancerous human skin fibroblasts, 40 µM, 72 h
Method in brief: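 Cells plated in 384-well format 24 h before dosing. A 10-mM DMSO stock was diluted in EMEM to 160 µM (4×) and added in triplicate to a final 40 µM. Incubated 68 h at 37 °C, then Alamar Blue for 4 h at 37 °C. Fluorescence read at ex 510 / em 590 nm; viability expressed relative to DMSO control wells.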

exogenous Gli1 protein = assay: Western blot of Gli1 protein levels in Gli1-transfected C3H10T1/2 cells; type: cell-based, human
[1] = Stability of compounds in C3H10T1/2 cell cultures; type: in vitro ADME, mouse; settings: 24 hours
human Gli1 = biological target: T1, human Gli1 (Homo sapiens, UniProt P08151); assay: Gli-mediated transcription reporter assay in C3H10T1/2 cells with exogenous Gli1; type: cell-based; settings: for inhibition of Gli1-mediated transcription (Gli-reporter activity), in words: Gli1-transfected C3H10T1/2 cells, 24 h, 20 µM or 40 µM
T1 sequence (P08151 1-1106): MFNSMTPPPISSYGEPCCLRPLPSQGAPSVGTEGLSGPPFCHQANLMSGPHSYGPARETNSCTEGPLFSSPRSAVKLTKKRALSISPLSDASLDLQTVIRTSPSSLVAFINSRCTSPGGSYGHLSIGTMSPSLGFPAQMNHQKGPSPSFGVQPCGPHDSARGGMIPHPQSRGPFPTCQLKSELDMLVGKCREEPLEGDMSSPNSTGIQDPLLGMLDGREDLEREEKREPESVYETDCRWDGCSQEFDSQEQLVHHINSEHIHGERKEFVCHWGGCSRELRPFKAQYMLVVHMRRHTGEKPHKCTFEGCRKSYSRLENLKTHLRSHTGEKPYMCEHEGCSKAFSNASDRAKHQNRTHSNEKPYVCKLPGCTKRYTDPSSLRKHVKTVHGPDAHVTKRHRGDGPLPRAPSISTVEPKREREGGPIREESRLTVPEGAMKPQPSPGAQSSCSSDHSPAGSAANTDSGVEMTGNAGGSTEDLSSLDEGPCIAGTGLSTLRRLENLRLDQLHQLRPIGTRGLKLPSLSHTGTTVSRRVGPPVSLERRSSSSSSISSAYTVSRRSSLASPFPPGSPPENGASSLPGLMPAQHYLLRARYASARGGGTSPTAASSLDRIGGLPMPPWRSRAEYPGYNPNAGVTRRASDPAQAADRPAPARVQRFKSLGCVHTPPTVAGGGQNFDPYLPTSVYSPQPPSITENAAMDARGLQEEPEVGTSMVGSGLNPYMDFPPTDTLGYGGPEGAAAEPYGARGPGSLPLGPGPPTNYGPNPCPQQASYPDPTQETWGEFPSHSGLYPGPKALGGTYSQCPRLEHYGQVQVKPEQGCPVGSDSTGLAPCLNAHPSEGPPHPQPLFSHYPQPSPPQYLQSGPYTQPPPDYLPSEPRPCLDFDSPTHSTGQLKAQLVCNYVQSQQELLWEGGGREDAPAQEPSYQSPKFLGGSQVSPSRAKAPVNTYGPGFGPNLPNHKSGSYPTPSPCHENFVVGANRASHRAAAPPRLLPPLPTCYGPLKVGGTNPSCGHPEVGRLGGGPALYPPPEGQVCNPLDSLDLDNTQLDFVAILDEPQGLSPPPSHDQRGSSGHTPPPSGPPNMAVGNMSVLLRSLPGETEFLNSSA

C3H10T1/2 cells = assay: Toxicity towards C3H10T1/2 cells in the reporter assay; type: cell-based, mouse; settings: data not shown

Row | Compound | inhibition of Gli1-mediated transcription (Gli-reporter activity), in words (human Gli1) | also measured
1 | CCCN(CCc1ccc(O)cc1)C(=O)[C@@H](C)c1cccc(C(=O)c2ccccc2)c1 [Compound 63, (S)-2-(3-Benzoylphenyl)-N-(4-hydroxyphenethyl)-N-propylpropanamide] | – | inhibition of Gli-reporter activity in Rh30 cells, in words (endogenous Gli1): downregulated; cell viability / toxicity, BJ-hTERT (BJ-hTERT cells): without showing toxicity; exogenous Gli1 protein level (exogenous Gli1 protein): not reduced; stability in the C3H10T1/2 cell cultures [1]: stable
2 | (S)-2-(3-Benzoylphenyl)-N-(4-hydroxy-3-methoxyphenethyl)propanamide [Compound 51] | reduced the activity by about half | –
3 | C[C@H](COC(=O)Nc1ccc(O)cc1)c1cccc(C(=O)c2ccccc2)c1 [Compound 61, (S)-2-(3-Benzoylphenyl)propyl 4-hydroxyphenylcarbamate] | substantially decreased the activity | –
4 | (S)-2-(3-Benzoylphenyl)-N-(2-hydroxyphenethyl)propanamide [Compound 44] | slightly decreased at 20 µM | –
5 | O=C(Cc1cccc(Oc2ccccc2)c1)NCCc1ccc(O)cc1 [Compound 42, N-(4-Hydroxyphenethyl)-2-(3-phenoxyphenyl)acetamide] | equipotent | –
6 | CC(C(=O)NCCc1ccc(O)cc1)c1cccc(C(=O)c2ccccc2)c1 (racemic) [Compound 37, (±)-2-(3-Benzoylphenyl)-N-(4-hydroxyphenethyl)propanamide] | lower activity than did 36 | –
7 | C[C@H](CNC(=O)c1ccc(O)cc1)c1cccc(C(=O)c2ccccc2)c1 [Compound 55, (S)-N-(2-(3-Benzoylphenyl)propyl)-4-hydroxybenzamide] | better activity | –
8 | C[C@H](C(=O)NCCc1ccc(O)cc1)c1cccc(C(O)c2ccccc2)c1 (stereo partly drawn) [Compound 39, (2S)-2-(3-(Hydroxy(phenyl)methyl)phenyl)-N-(4-hydroxyphenethyl)propanamide] | less potent than 36 | –
9 | (S)-2-(3-Benzoylphenyl)-N-phenethylpropanamide [Compound 48] | significantly lower activity than 36 | –
10 | COc1ccc2cc([C@@H](C)C(=O)NCCc3ccc(O)cc3)ccc2c1 [Compound 38, (R)-N-(4-Hydroxyphenethyl)-2-(6-methoxynaphthalen-2-yl)propanamide] | lower activity than did 35 | –
11 | C[C@H](CNC(=O)NCCc1ccc(O)cc1)c1cccc(C(=O)c2ccccc2)c1 [Compound 60, (S)-1-(2-(3-Benzoylphenyl)propyl)-3-(4-hydroxyphenethyl)urea] | comparable to that of 36 | cell viability / toxicity, BJ-hTERT (BJ-hTERT cells): toxic
12 | C[C@H](C(=O)NCc1ccc(O)cc1)c1cccc(C(=O)c2ccccc2)c1 [Compound 53, (S)-2-(3-Benzoylphenyl)-N-((4-hydroxyphenyl)methyl)propanamide] | decreased activity | –
13 | C[C@H](C(=O)NCCc1ccc(O)cc1)c1cccc(C(=O)c2ccccc2)c1 [Compound 36, (S)-2-(3-Benzoylphenyl)-N-(4-hydroxyphenethyl)propanamide] | high activity | inhibition of Gli-reporter activity in Rh30 cells, in words (endogenous Gli1): downregulated; cell viability / toxicity, BJ-hTERT (BJ-hTERT cells): without showing toxicity; toxicity towards the C3H10T1/2 cells (C3H10T1/2 cells): minimal toxicity as compared to 32; exogenous Gli1 protein level (exogenous Gli1 protein): not reduced; stability in the C3H10T1/2 cell cultures [1]: stable
14 | C[C@H](C(=O)NCCc1ccc(O)cc1)c1cccc(Cc2ccccc2)c1 [Compound 40, (S)-2-(3-Benzylphenyl)-N-(4-hydroxyphenethyl)propanamide] | less potent than 36 | –
15 | (S)-2-(3-Benzoylphenyl)-N-(4-chlorophenethyl)propanamide [Compound 49] | slightly lower activity than 36 | –
16 | O=C(Cc1ccccc1Oc1ccccc1)NCCc1ccc(O)cc1 [Compound 41, N-(4-Hydroxyphenethyl)-2-(2-phenoxyphenyl)acetamide] | decreased activity | –
17 | C[C@H](C(=O)Nc1ccc(O)cc1)c1cccc(C(=O)c2ccccc2)c1 [Compound 54, (S)-2-(3-Benzoylphenyl)-N-(4-hydroxyphenyl)propanamide] | decreased activity | –
18 | C[C@H](CNC(=O)CCc1ccc(O)cc1)c1cccc(C(=O)c2ccccc2)c1 [Compound 56, (S)-N-(2-(3-Benzoylphenyl)propyl)-3-(4-hydroxyphenyl)propanamide] | modest increase in the potency | –
19 | COc1ccc(C(=O)NC[C@@H](C)c2cccc(C(=O)c3ccccc3)c2)cc1 [Compound 57, (S)-N-(2-(3-Benzoylphenyl)propyl)-4-methoxybenzamide] | retained the activity | –
20 | CC(C)Cc1ccc(C(C)C(=O)NCCc2ccc(O)cc2)cc1 (stereo not drawn) [Compound 34, N-(4-Hydroxyphenethyl)-2-(4-isobutylphenyl)propanamide] | modest inhibition | –
21 | C[C@H](C(=O)NCCc1ccc(O)c(O)c1)c1cccc(C(=O)c2ccccc2)c1 [Compound 50, (S)-2-(3-Benzoylphenyl)-N-(3,4-dihydroxyphenethyl)propanamide] | – | stability in the C3H10T1/2 cell cultures [1]: significant degradation
22 | C[C@H](C(=O)N(CCc1ccc(O)cc1)CCc1ccc(O)cc1)c1cccc(C(=O)c2ccccc2)c1 [Compound 65, (S)-2-(3-Benzoylphenyl)-N,N-bis(4-hydroxyphenethyl)propanamide] | – | inhibition selectivity of Gli1-mediated transcription over Gli2-mediated transcription (human Gli1; C3H10T1/2 cells, from IC50 values): least selective; stability in the C3H10T1/2 cell cultures [1]: stable
23 | C[C@H](COC(=O)NCCc1ccc(O)cc1)c1cccc(C(=O)c2ccccc2)c1 [Compound 62, (S)-2-(3-Benzoylphenyl)propyl 4-hydroxyphenethylcarbamate] | substantially decreased the activity | –
24 | (S)-2-(3-Benzoylphenyl)-N-(3-hydroxy-4-methoxyphenethyl)propanamide [Compound 52] | reduced the activity by about half | –
25 | COc1ccc(COC[C@@H](C)c2cccc(C(=O)c3ccccc3)c2)cc1 [Compound 58, (S)-(3-(1-(4-Methoxybenzyloxy)propan-2-yl)phenyl)(phenyl)methanone] | almost no activity | –
26 | C[C@H](CNC(=O)Nc1ccc(O)cc1)c1cccc(C(=O)c2ccccc2)c1 [Compound 59, (S)-1-(2-(3-Benzoylphenyl)propyl)-3-(4-hydroxyphenyl)urea] | comparable to that of 36 | cell viability / toxicity, BJ-hTERT (BJ-hTERT cells): toxic
27 | O=C(Cc1ccc(Oc2ccccc2)cc1)NCCc1ccc(O)cc1 [Compound 43, N-(4-Hydroxyphenethyl)-2-(4-phenoxyphenyl)acetamide] | equipotent | –
28 | (S)-2-(3-Benzoylphenyl)-N-(4-methoxyphenethyl)propanamide [Compound 47] | decrease in the activity | –
